ChEMBL document CHEMBL1154388

Tests used:
[1] = target: T1, Metabotropic glutamate receptor 5 (Rattus norvegicus, UniProt P31424); assay: Antagonist activity at rat mGluR5 expressed in HEK293 cells by calcium mobilization assay; type: functional, cell-based
Outline: (§1)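 Rat mGluR5 in HEK293A cells and rat mGluR1 in BHK cells were loaded with a Ca²⁺-sensitive fluorescent dye and washed. Compound was added 3 s after baseline and incubated for 140 s.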

[2] = target: Metabotropic glutamate receptor 5 (Rattus norvegicus) (UniProt P31424); assay: Positive allosteric modulator activity at rat mGluR5 receptor expressed in HEK293 cells assessed as potentiation of glutamate-induced response at 30 uM relative to glutamate; type: cell-based
Metabotropic glutamate receptor 5 (Rattus norvegicus), sequence (P31424 21-1203 limits assumed): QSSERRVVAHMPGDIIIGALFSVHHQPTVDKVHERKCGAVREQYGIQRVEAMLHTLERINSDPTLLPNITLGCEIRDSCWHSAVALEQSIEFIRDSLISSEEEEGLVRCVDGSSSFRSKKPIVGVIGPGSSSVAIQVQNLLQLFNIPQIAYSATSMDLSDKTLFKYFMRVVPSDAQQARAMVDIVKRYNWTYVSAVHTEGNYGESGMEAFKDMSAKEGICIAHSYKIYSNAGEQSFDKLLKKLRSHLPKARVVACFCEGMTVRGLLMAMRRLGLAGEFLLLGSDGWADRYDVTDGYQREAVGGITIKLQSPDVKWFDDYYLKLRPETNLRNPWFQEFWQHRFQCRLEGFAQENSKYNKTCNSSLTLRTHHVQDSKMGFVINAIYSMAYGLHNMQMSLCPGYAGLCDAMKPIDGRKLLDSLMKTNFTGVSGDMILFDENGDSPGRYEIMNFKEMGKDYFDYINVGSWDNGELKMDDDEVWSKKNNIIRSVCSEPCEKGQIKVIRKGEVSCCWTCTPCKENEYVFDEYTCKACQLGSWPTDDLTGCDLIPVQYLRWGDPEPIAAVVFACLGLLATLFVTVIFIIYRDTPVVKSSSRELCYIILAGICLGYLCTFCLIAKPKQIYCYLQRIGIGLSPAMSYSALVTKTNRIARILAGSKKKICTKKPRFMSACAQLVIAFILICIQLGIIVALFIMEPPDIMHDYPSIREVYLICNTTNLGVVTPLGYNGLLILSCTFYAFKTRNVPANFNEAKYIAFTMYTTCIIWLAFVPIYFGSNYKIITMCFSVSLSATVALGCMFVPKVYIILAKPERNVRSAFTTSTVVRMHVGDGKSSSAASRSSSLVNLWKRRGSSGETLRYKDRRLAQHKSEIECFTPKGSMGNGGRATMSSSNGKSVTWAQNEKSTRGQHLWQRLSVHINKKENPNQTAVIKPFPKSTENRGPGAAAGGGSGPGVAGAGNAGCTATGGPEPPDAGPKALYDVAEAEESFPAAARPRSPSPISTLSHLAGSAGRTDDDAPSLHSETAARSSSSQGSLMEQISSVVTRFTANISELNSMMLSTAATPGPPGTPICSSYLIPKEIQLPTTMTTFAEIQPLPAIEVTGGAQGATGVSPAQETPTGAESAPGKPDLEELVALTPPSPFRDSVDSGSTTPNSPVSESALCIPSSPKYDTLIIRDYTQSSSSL
Outline: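 In mGluR5-expressing HEK293A cells in the calcium mobilization assay, response amplitude with test compound present is expressed as a percentage of the maximal response to glutamate. Values are the average of n≥3.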

[3] = target: T1, Metabotropic glutamate receptor 5; assay: Displacement of [3H]3methoxy-5-(pyridin-2-ylethynyl)pyridine from rat mGluR5
[4] = target: Metabotropic glutamate receptor 1 (Rattus norvegicus, UniProt P23385); assay: Antagonist activity at rat mGluR1 expressed in BHK cells by calcium mobilization assay; type: functional, cell-based; outline: as §1
Metabotropic glutamate receptor 1, sequence (P23385 whole entry): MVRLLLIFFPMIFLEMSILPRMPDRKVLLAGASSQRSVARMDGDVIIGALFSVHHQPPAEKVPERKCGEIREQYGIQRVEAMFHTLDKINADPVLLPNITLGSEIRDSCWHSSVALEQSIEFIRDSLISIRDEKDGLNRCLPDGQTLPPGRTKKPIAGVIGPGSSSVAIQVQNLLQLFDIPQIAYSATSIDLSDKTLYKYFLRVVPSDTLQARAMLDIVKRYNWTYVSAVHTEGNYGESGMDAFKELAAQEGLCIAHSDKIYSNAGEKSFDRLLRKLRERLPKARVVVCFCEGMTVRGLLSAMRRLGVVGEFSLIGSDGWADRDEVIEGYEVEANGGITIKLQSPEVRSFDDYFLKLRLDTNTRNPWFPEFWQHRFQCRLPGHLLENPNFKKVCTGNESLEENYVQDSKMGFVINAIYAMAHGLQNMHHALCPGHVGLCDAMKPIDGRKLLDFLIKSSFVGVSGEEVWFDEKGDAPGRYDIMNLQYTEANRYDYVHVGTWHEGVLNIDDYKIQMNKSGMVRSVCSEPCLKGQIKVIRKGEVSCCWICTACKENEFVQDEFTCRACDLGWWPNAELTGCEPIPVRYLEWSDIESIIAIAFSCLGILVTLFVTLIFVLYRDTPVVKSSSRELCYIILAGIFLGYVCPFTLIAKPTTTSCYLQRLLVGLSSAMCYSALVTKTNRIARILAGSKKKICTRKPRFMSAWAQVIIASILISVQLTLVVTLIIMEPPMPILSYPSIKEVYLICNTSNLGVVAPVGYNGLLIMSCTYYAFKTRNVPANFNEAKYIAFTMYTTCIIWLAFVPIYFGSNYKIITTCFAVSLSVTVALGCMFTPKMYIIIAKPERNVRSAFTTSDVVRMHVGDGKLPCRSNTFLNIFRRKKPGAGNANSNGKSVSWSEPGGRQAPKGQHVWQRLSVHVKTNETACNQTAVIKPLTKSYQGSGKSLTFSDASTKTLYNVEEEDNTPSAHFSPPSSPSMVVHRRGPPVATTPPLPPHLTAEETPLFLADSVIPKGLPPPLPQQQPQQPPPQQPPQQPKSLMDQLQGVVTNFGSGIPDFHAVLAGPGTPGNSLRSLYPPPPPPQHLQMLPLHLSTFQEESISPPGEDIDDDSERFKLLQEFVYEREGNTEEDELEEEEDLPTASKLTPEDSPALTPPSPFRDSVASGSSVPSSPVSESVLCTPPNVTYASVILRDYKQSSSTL

[5] = target: Metabotropic glutamate receptor 5 (Rattus norvegicus) (UniProt P31424); assay: (§2) Positive allosteric modulator activity at rat mGluR5 receptor expressed in HEK293 cells assessed as potentiation of glutamate-induced response; type: cell-based
[6] = target: T1, Metabotropic glutamate receptor 5; assay: as §2; type: cell-based

T1 sequence (P31424 whole entry): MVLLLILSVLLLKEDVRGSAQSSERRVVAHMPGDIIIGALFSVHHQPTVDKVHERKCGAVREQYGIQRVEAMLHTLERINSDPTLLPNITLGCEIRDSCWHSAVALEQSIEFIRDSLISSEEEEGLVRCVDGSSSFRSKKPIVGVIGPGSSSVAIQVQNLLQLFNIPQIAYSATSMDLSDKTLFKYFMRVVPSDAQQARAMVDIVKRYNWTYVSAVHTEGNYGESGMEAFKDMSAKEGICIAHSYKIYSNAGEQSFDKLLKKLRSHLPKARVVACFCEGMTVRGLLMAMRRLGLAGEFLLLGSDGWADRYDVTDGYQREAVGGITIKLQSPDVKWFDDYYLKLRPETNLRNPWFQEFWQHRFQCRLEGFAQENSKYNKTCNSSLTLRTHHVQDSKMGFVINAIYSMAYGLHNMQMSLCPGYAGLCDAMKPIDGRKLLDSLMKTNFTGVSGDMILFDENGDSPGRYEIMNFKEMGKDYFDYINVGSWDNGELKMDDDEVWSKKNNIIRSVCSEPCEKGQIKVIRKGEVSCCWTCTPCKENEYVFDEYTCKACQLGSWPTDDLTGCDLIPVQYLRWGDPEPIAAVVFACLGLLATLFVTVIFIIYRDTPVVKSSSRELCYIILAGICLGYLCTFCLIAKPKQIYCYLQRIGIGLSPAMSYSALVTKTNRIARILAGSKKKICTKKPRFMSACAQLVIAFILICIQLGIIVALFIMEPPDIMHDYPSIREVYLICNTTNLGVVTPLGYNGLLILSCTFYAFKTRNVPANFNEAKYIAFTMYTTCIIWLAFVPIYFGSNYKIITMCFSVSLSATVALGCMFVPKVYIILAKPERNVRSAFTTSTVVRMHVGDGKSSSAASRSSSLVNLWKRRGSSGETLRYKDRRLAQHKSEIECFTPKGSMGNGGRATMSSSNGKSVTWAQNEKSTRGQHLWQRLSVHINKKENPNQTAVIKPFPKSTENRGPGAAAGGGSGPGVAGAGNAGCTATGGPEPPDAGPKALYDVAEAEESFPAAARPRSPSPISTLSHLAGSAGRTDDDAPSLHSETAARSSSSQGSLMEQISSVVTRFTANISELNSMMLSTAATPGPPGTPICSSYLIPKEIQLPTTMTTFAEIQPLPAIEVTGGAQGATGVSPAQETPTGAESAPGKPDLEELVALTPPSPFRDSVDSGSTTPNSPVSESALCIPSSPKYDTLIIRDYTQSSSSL

Structure (SMILES) | IC50 [1] | Activity [2] | also measured
Fc1ccc2ncnc(Nc3cccc(Br)c3)c2c1 | 0.096 µM | 0.6% | Ki [3]: 0.736 µM; IC50 [4]: 0.713 µM
Brc1cccc(Sc2ncnc3ccc(Br)cc23)c1 | > 30 µM |  | 
N#Cc1cccc(Nc2ncnc3ccc(F)cc23)c1 | 1.37 µM | 3.5% | 
N#Cc1ccc2ncnc(Nc3cccc(Cl)c3)c2c1 | > 10 µM | 35% | 
O=[N+]([O-])c1ccc2ncnc(Nc3cccc(Cl)c3)c2c1 | 0.274 µM | 2.4% | 
Clc1ccc2ncnc(NCc3ccccc3)c2c1 | > 30 µM |  | 
Fc1ccc2ncnc(Nc3cccc(C(F)(F)F)c3)c2c1 | > 10 µM | 32% | 
Fc1ccc2ncnc(Nc3ccccc3)c2c1 | > 10 µM | 58% | 
CN(c1cccc(Br)c1)c1ncnc2ccc(Cl)cc12 | > 30 µM |  | 
Brc1cccc(Nc2nccc3ccc(Br)cc23)c1 | 4.33 µM | 5.4% | 
CCc1cccc(Nc2ncnc3ccc(F)cc23)c1 |  |  | Activity [5]: 52%; EC50 [6]: > 10 µM
Clc1ccc(CNc2ncnc3ccc(Cl)cc23)cc1 | > 30 µM |  | 
Fc1cccc(Nc2ncnc3ccc(Br)cc23)c1 | 1.97 µM | 8.8% | 
COc1ccc2ncnc(Nc3cccc(Cl)c3)c2c1 | 1.51 µM | 13% | 
Brc1ccc2ncnc(Nc3ccccc3)c2c1 | > 10 µM | 42% | 
Fc1cc(Cl)cc(Nc2ncnc3ccc(F)cc23)c1 | > 10 µM | 56% | 
Brc1cccc(Oc2ncnc3ccc(Br)cc23)c1 | > 10 µM | 49% | 
Clc1cccc(CCNc2ncnc3ccc(Cl)cc23)c1 | > 30 µM |  | 
Clc1cccc(Nc2ncnc3ccc(Cl)cc23)c1 | 0.13 µM | 2.8% | 
Cc1cccc(Nc2ncnc3ccc(Br)cc23)c1 | 0.246 µM | 1.2% | 

Structure (SMILES) | IC50 [1] | Activity [2] | also measured
Fc1ccc2ncnc(Nc3cccc(Cl)c3)c2c1 | 0.311 µM | 0.9% | 
Clc1ccc2ncnc(NCCc3ccccc3Cl)c2c1 | > 30 µM |  | 
Clc1cccc(CNc2ncnc3ccc(Cl)cc23)c1 | > 30 µM |  | 
COc1cccc(Nc2ncnc3ccc(Br)cc23)c1 | > 10 µM | 34% | 
Fc1ccc2ncnc(Nc3cccc(Cl)c3F)c2c1 | 3.72 µM | 5.2% | 
Clc1cccc(Nc2ncnc3ccc(Br)cc23)c1 | 0.256 µM | 1.5% | Ki [3]: 0.116 µM; IC50 [4]: 0.398 µM
Clc1ccc2ncnc(NCc3ccccc3Cl)c2c1 | > 30 µM |  | 
Clc1ccc2ncnc(Nc3cccc(Br)c3)c2c1 | 0.124 µM | 1.2% | Ki [3]: 0.249 µM; IC50 [4]: 0.955 µM
FC(F)(F)c1cccc(Nc2ncnc3ccc(Br)cc23)c1 | 1.72 µM | 3.2% | 
CN(c1cccc(Br)c1)c1ncnc2ccc(Br)cc12 | > 30 µM |  | 
Clc1ccc(CCNc2ncnc3ccc(Cl)cc23)cc1 | > 30 µM |  | 
Clc1ccc2ncnc(Oc3cccc(Br)c3)c2c1 | 6.57 µM | 14% | 
Clc1ccc2nccc(Nc3cccc(Br)c3)c2c1 | > 30 µM |  | 
COc1cccc(Nc2ncnc3ccc(F)cc23)c1 | > 10 µM | 50% | 
Cc1cccc(Nc2ncnc3ccc(F)cc23)c1 | 1.35 µM | 3.5% | 
Clc1ccc2ncnc(Sc3cccc(Br)c3)c2c1 | > 30 µM |  | 
Brc1cccc(Nc2ncnc3ccc(Br)cc23)c1 | 0.174 µM | 2.5% | 
Clc1ccc2ncnc(Nc3ccccc3)c2c1 | > 10 µM | 31% | 
Clc1ccc2ncnc(NCCc3ccccc3)c2c1 | > 10 µM | 59% | 
Fc1ccc2ncnc(Nc3ccc(F)c(Cl)c3)c2c1 | > 10 µM |  | 
